The subject of data set [1] is Mus musculus. The experiment in a line: Change in plasma triglycerides in diet-induced obese mice over 30 days at 100 mg/kg ip. To be noted: C57BL/6. Set-up: dose 100 mg/kg. Format: functional, organism-based.
For data set [2], the system named is Mus musculus. The experiment in a line: Change in total plasma cholesterol in diet-induced obese mice over 30 days at 100 mg/kg ip. The format is functional, organism-based. Set-up: dose 100 mg/kg. To be noted: C57BL/6.
In data set [3] the test system is Mus musculus. Nature of the data set: Change in plasma NEFA (non-esterified fatty acids) in diet-induced obese mice over 30 days at 100 mg/kg ip. The format is functional, organism-based. Set-up: dose 100 mg/kg. Conditions: C57BL/6.
Data set [4] relates to Mus musculus. The experiment in a line: Change in plasma insulin in diet-induced obese mice over 30 days at 100 mg/kg ip. Set-up: dose 100 mg/kg. Format: functional, organism-based. To be noted: C57BL/6.
Data set [5] concerns Mus musculus. The experiment in a line: Change in plasma leptin in diet-induced obese mice over 30 days at 100 mg/kg ip. The format is functional, organism-based. Set-up: dose 100 mg/kg. To be noted: C57BL/6.
Data set [6] relates to Mus musculus. Nature of the data set: Change in plasma IL-6 in diet-induced obese mice over 30 days at 100 mg/kg ip. Set-up: dose 100 mg/kg. The format is functional, organism-based. To be noted: C57BL/6.
The target in data set [7] is T1, Nuclear receptor subfamily 1 group D member 1 (Homo sapiens, UniProt P20393).
T1 sequence (P20393 whole entry): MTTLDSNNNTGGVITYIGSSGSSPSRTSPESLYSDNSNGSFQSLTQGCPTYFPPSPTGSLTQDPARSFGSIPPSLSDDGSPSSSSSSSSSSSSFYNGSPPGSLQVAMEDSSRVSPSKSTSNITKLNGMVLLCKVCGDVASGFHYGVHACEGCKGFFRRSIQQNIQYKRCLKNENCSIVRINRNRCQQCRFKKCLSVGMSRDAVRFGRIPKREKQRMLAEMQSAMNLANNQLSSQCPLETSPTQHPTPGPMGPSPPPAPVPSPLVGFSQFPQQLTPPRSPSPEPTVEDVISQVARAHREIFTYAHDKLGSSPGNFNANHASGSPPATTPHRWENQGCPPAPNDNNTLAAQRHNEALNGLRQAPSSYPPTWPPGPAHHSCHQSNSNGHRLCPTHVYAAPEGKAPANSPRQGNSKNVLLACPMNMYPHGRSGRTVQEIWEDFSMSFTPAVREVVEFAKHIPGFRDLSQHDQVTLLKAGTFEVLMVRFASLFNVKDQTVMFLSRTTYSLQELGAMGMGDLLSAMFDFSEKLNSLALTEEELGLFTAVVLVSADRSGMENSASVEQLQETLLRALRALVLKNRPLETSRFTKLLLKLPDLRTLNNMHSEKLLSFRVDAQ
The experiment in a line: Increased REV-ERB-alpha LBD dependent repressor activity in HEK293 cell reporter assay. The format is cell-based. Conditions: read-out: IC50. For orientation: A reporter such as luciferase makes a cellular process visible.

For data set [8], the target named is T1, Nuclear receptor subfamily 1 group D member 1. Nature of the data set: REV-ERB-alpha mediated transcriptional suppression at Bmal1 promoter in HEK293 cell reporter assay. Format: functional, cell-based.
Data set [9] in a line: Plasma concentration after 2 hours at 10mg/kg ip dose (10mg/ml suspension in 10%DMSO/10%Tween80). The format is ADME, organism-based. To be noted: mouse, read-out: Conc_plasma. The gist of the method: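 Mice received a single 10 mg/kg i.p. dose as a 10 mg/ml suspension in DMSO/Tween80/water (10/10/80). Plasma was sampled at 1, 2, 4 and 8 h post-injection and drug concentration reported in μM. Mean ± s.e.m., n=3.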

The test system of data set [10] is Fibroblast. The experiment in a line: Inhibition of circadian oscillations in fibroblasts from Per2-luc transgenic mice. The format is functional, cell-based. To be noted: Mus musculus. Summed up: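 Fibroblasts (MEFs) were isolated from Per2^luc transgenic mice and treated with 5 μM compound. Circadian oscillation amplitude was followed by continuous bioluminescence recording in two independent experiments.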

A short description of data set [11]: Decrease in wheel-running behavior in mice in constant darkness. The format is functional. To be noted: Mus musculus.
Data set [12] can be described thus: Decrease in Srebf1 gene expression. The format is functional. Conditions: Mus musculus, Liver.
A short description of data set [13]: Toxicity in CL57BL6 mice after 7 days treatment at 100 mg/kg b.i.d in hematology screen. The format is organism-based, C57BL/6. Set-up: dose 100 mg/kg. To be noted: mouse, in vivo, 168 h. Summed up: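 Vehicle-controlled C57Bl6 mice dosed chronically at 100 mg/kg b.i.d. for 7 days. Complete blood count: WBC, neutrophil, lymphocyte, monocyte, eosinophil and basophil counts and percentages; RBC, Hb, HCT, MCV, MCH, MCHC, RDW, platelet count and MPV. Mean ± s.e.m., n=6.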

Active and inactive are the calls of the source. No cut-off for these calls is given here.

Consider `CCOC(=O)N1CCC(CN(Cc2ccc(Cl)cc2)Cc2ccc([N+](=O)[O-])s2)C1` (stereo not drawn) [SR9009], for which, in data set [1], the Plasma triglyceride was -12%. Also, the Plasma cholesterol in [2] is -47%. The Plasma NEFA in data set [3] was -23%. For the same compound, in [4], the Plasma insulin is -35%. Besides, the Plasma leptin in data set [5] was -80%. Also, the Plasma IL-6 in data set [6] was -72%.

One may read the IC50 as the concentration that gives 50% inhibition. By ED50 is commonly meant the midpoint of the dose-response relation. A higher ED50 goes with a need for a large dose. Consider `CCCCCNC(=O)N1CCC(CN(Cc2ccc(Cl)cc2)Cc2ccc([N+](=O)[O-])s2)C1` (stereo not drawn) [SR9011], for which the IC50 in data set [7] is 790 nM (agonist); in data set [8], 620 nM (agonist). Further, in [9], the concentration at 2 h was found to be 530 nM. Moreover, in data set [10], the Reduced_circadian_oscillation entry was “Active”. Moreover, the ED50 stood at 56 mg/kg in data set [11] and 67 mg/kg in data set [12]. Besides, the Toxicity result in [13] is “Not Toxic”.

These data come from ChEMBL document CHEMBL1961794, “Regulation of circadian behaviour and metabolism by synthetic REV-ERB agonists” (Nature, 2012).
